In the library only some 3.5% were active in any assay of this set; here they are far more common.
SIAE primary: human SIAE inhibitors, primary screen, biochemical, fluorescence polarization, FP-Rh probe, 1536-well HTS; AID 1053197, 2014; actives 0.69% (n = 370,000); Sialate O-acetylesterase (Homo sapiens), Q9HAT2; SIAE FP-Rh probe binding; inhibition, % at 9.66 µM;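 active = inhibition above a cutoff: mean of compounds within the control limits plus 3 SD of those, cut at about 17% in these data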;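 note: 0% = plate median of compound wells and 100% = probe without SIAE protein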
PRMT1 FP inh: PRMT1 methyltransferase inhibitors, primary screen, biochemical, fluorescence polarization; Protein arginine N-methyltransferase 1 (Homo sapiens), Q99873; recombinant PRMT1, activity-based probe fluorescence polarization; inhibition, % at 2.79 µM; actives 1.3% (n = 370,000);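 active = inhibition above about 21% made by adding two undisclosed values, limit read from the data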
HTRA1 inh: HTRA1 serine protease inhibitors, primary screen, biochemical, fluorescence polarization, HTS | recombinant HTRA1, FP-rhodamine activity-based probe | AID 504803, 2011 | actives 0.5% (n = 340,000) | Q92743 | inhibition, % at 5.96 µM; in the data active = inhibition above about 36%;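 note: 0% = enzyme with DMSO and 100% = wells lacking enzyme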
Target sequence (Q92743 whole entry, looked up): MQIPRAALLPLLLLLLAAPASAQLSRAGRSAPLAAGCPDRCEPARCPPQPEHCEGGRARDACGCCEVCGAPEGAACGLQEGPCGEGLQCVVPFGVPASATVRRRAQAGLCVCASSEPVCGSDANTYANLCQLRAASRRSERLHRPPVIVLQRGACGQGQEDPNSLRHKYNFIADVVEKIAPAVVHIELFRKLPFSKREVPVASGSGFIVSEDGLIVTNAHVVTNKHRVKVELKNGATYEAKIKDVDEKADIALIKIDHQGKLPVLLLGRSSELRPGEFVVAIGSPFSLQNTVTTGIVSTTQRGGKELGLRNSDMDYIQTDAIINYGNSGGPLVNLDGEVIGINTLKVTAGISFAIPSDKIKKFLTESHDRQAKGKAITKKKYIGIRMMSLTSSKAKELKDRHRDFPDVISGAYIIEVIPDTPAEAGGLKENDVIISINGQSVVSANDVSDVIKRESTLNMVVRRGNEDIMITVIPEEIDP
rCAG binder: binders of r(CAG) RNA repeats, primary screen, biochemical, fluorescence; r(CAG) RNA repeat, TO-PRO-1 dye displacement fluorescence; inhibition, % at 3 µM; actives 1.3% (n = 370,000); AID 651821, 2012;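 active = inhibition above the plate cutoff, the mean of all test compounds on that plate plus 3 SD, cut at about 35% in these data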;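 note: 0% = DMSO alone and 100% = 100 µM mitoxantrone as full dye displacement; higher means more dye released from RNA so lower well fluorescence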
mABHD4 FP: ABHD4 inhibitors, primary screen, biochemical, fluorescence polarization, mouse. inhibition, % at 8.92 µM. AID 720543, 2013. (Lyso)-N-acylphosphatidylethanolamine lipase (Mus musculus), Q8VD66. purified mABHD4, FP-Rh probe fluorescence polarization. actives 0.54% (n = 370,000);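 active = inhibition exceeding the mean over every tested compound plus 3 SD, cut at about 30% in these data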;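 note: 0% = plate median of compound wells and 100% = S159A mutant with DMSO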
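assay system = mABHD4 protein | compound dosing = single nominal dose of 8.92 µM, 0.89% DMSO final | read-out basis = percent inhibition of probe binding, normalized to plate controls | schedule = Enzyme–compound pre-incubation 45 min, then probe 60 min, both 25 °C | detection = fluorescence polarization, excitation 525 nm, emission 598 nm, BODIPY TMR filters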
TCR CD3 inh: inhibitors of human TCR-CD3 interaction, primary screen, biochemical, fluorescence, TAMRA-labeled TCR probe; T-cell receptor (TCR); inhibition, % at 9.4 µM; actives 0.37% (n = 360,000); in the data active = inhibition above about 19%;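 note: recombinant mutant TCR 2C K166C tagged with TAMRA read by polarization; 0% = receptor in buffer alone and 100% = receptor with positive control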
SIAE confirm: human SIAE inhibitors, retest, confirmation, biochemical, fluorescence polarization, FP-Rh probe, triplicate; shares compounds with SIAE primary; SIAE FP-Rh activity-based probe; inhibition, % at 9.66 µM; actives 13% (n = 2,300); AID 1117263, 2014;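 active = mean inhibition of the replicates above the hit cutoff set in the primary screen, cut at about 17% in these data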;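 note: 0% = SIAE with DMSO and probe and 100% = probe without SIAE; inhibitors lower polarization as more probe stays unbound to SIAE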
Active calls of the source: *; / = no result given.

SMILES | SIAE primary | PRMT1 FP inh | HTRA1 inh | rCAG binder | mABHD4 FP | TCR CD3 inh | SIAE confirm
COc1ccccc1N1CCN(Cc2ccc(OC)c(OC)c2OC)CC1 | 12 | -1 | 2 | -2 | 1 | -8 | /
COc1ccc(NS(=O)(=O)c2ccc(NS(=O)(=O)c3cccc(C(=O)O)c3)cc2)cc1 | -4 | 3 | 14 | 13 | 2 | -5 | /
O=C(O)CCc1n[nH]c(=S)[nH]c1=O | 17* | 8 | 7 | 2 | 1 | -3 | 2
COc1ccc(CN(C)C(=O)[C@@H](Cc2ccccc2)NC(=O)[C@H]2O[C@@H](n3ccc(N)nc3=O)[C@H](O)[C@@H]2O)cc1OC | 48* | -2 | / | 2 | -2 | -5 | 53*
C#CCSc1ncc(S(=O)(=O)c2ccccc2)c(=O)[nH]1 | 2 | 4 | 0 | 2 | 1 | 7 | /
CCCCCCCC(=O)N1c2ccccc2NC(=O)C1CC(=O)Nc1ccc(C(=O)O)cc1 (stereo not drawn) | 0 | 2 | -3 | 30 | -35 | 4 | /
Cc1nc2c3ccccc3nc(NNC(=O)CCC(=O)N3CCCC(C)C3)n2n1 (stereo not drawn) | 19* | -2 | 5 | -4 | 5 | 10 | 1
COc1cccc2c1O/C(=N\O)C(C(=O)Nc1ccc(C)cc1)C2 (stereo not drawn) | 21* | -2 | 2 | -3 | -6 | 4 | 5
CS(=O)(=O)c1ccccc1C(=O)Nc1ccccc1Cc1ccccc1 | 6 | 8 | 4 | -1 | -8 | -10 | /
O=C(NC1CC1)c1cccc(S(=O)(=O)Nc2ccccc2F)c1 | 17* | -1 | 1 | 2 | -2 | 9 | -3
Nc1nc(C(F)(F)F)cc(=O)[nH]1 | 21* | -3 | 5 | -1 | -1 | 0 | -2
CCN(C(=O)COC(=O)c1ccc(Sc2ncn[nH]2)c([N+](=O)[O-])c1)c1ccccc1 | 6 | 1 | / | 14 | -1 | / | /
CCOC(=O)[C@]12CCCC=C1N(CCCOC)C(=O)[C@@H]2CC(=O)NCCc1ccccc1OC | 1 | -8 | / | -1 | -8 | / | /
O=C(Cc1ccccc1)NNC(=S)Nc1ccccc1 | 6 | 1 | / | 1 | 4 | -2 | /
CC1(C)CC(=O)C2=C(C1)N1C(=C(C#N)C2c2ccc(Cl)cc2)N=C(N)c2ccccc21 (stereo not drawn) | 20* | 11 | -42 | 10 | 23 | -9 | 1
Cc1c(C2(O)CCCCC2)[nH]c2cnccc12 | 23* | -4 | 2 | 7 | -2 | 3 | -3
COC(=O)[C@]12CCCCC=C1N(Cc1ccc(OC)cc1)C(=O)[C@@H]2CC(=O)N1CCOCC1 | -7 | 0 | / | 0 | 7 | / | /
Cc1ccsc1/C=N/n1c(-c2cc(-c3ccccc3)n[nH]2)n[nH]c1=S | -6 | 11 | -20 | 29 | 3 | 3 | /
CC(=O)NC(c1ccco1)c1cc(Cl)c2cccnc2c1O (stereo not drawn) | 18* | -1 | / | 8 | 18 | -3 | 7
O=c1c(Cc2c(F)cccc2Cl)c(O)ccn1CCc1c[nH]c2ccccc12 | 23* | 0 | -1 | 1 | 3 | -2 | 5
COc1ccc(Cc2nnc(N)s2)cc1 | 17* | 1 | -3 | 0 | 3 | -5 | -8
O=C(NCC1CC1)c1ccc(Nc2nc3ccc(Br)cc3[nH]2)cc1 | 25* | 1 | -11 | 11 | 23 | 4 | 7
O=C(COc1ccccc1C(=O)NCc1ccccc1)Nc1ccc(I)cc1 | -3 | 3 | / | 11 | -14 | / | /
CC(=O)NC(c1cc(Cl)c2ccccc2c1O)C(C)C (stereo not drawn) | 14 | 0 | -11 | -5 | -7 | -1 | /
O=C1/C(=C\c2ccc(-c3ccccc3Cl)o2)SC(=S)N1CC1CCCO1 (stereo not drawn) | 4 | 7 | 0 | 5 | -1 | -3 | /
SMILES | SIAE primary | PRMT1 FP inh | HTRA1 inh | rCAG binder | mABHD4 FP | TCR CD3 inh | SIAE confirm
C=CCN1C(=O)[C@@H](CC(=O)N2CCCCC2)[C@]2(C(=O)OC)CCCCC=C12 | 7 | -3 | / | 5 | 7 | / | /
CC(C)Nc1nc(NCCOc2ccccc2Cl)c2sc(-c3ccccc3)cc2n1 | 19* | -4 | / | 8 | 26 | 2 | 20*
Cn1c(Cc2cccs2)nnc1SCC(=O)Nc1ccc2cn[nH]c2c1 | 1 | -1 | / | 6 | -4 | / | /
COc1cc(C(=O)NCCC2=CCCCC2)ccc1OC1CCN(C(C)=O)CC1 | 19* | -5 | -1 | -4 | 3 | -1 | 0
O=C1c2ccccc2C(=O)c2cc(N3CCCCC3)ccc21 | 22* | -3 | 1 | 3 | -19 | -31 | 42*
Cc1nc2ccc(NC(=O)c3ccc(F)cc3Cl)cc2c(=O)[nH]1 | 2 | 4 | / | 3 | -3 | / | /
CC(C)(C)S(=O)(=O)/C(C#N)=N/Nc1ccc(Cl)cc1 | 1 | -1 | 0 | 22 | 3 | 2 | /
COc1ccc(CCNC(=O)C/C(C)=N/NC(=O)c2ccc([N+](=O)[O-])cc2Cl)cc1OC | 17* | -1 | -1 | 4 | -4 | -8 | 6
COC(=O)C1C(=O)c2c(n[nH]c2C)CC1(C)C (stereo not drawn) | 19* | -3 | 7 | -3 | -1 | 4 | 1
COCc1cc(C)c(C#N)c(=S)[nH]1 | / | / | -1 | / | / | / | /
CC(C)=CCC(C)(C)CNC(=O)NC1CCCCC1 | 20* | 1 | -6 | -5 | -2 | 2 | -4
Nc1ncnc2c1ncn2[C@@H]1O[C@H](C(=O)N2CCN(c3nc4ccccc4o3)CC2)[C@@H](O)[C@H]1O | 1 | 12 | / | 3 | 1 | -4 | /
CC1=C2NC(N)=[N+](CC3CC3)C(Cc3ccccc3)[C@@H]2n2c(=O)n(-c3ccccc3)c(=O)n2C1 (stereo partly drawn) | 3 | -1 | / | 15 | 3 | / | /
COC(=O)C1=C(C(C)=O)C(c2ccc(C(=O)OC)cc2)n2nnnc2N1 (stereo not drawn) | 23* | 0 | -5 | 0 | 13 | -3 | -3
Nc1sccc1C(=O)NCCN1CCOCC1 | 19* | 10 | / | 1 | 11 | 0 | 2
